Experiments:
[1] = AUClast in patient (7 patients) with renal insufficiency at 250 mg, po administered as single dose by gas chromatography; format: ADME, organism-based; set-up: dose 250 mg, time 0 - last, route oral; conditions: human, in vivo
Homo sapiens [2] = assay: Cmax in patient (4 patients) with renal insufficiency assessed as hydroxy flutamide at 250 mg, po administered as single dose by gas chromatography; format: ADME, organism-based; set-up: dose 250 mg, route oral; conditions: in vivo
[3] = Drug excretion in urine of patient (7 patients) with renal insufficiency at 250 mg, po administered as single dose by gas chromatography; format: ADME, organism-based; conditions: human, in vivo
Method in brief: (§1)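 Males grouped by 24 h CLcr normalised to body surface area (>80, 50–80, 30–49, 5–29 ml min−1 1.73 m−2), fasted 10 h pre-dose and 4 h post-dose, given a single oral 250 mg flutamide dose. Plasma sampled 0–96 h; urine collected in blocks to 96 h. Flutamide and hydroxyflutamide measured by GC with electron-capture detection. Renal CL = Ae(0,96 h)/AUC(0,96 h); t1/2 = 0.693/λz.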

[4] = Tmax in patient (3 patients) with renal insufficiency at 250 mg, po administered as single dose by gas chromatography; format: ADME, organism-based; conditions: human, in vivo; method in brief: as §1
[5] = AUC (0 to 24 hrs) in patient (4 patients) with renal insufficiency at 250 mg, po administered as single dose by gas chromatography; format: ADME, organism-based; set-up: dose 250 mg, time < 24 hr, route oral; conditions: human, in vivo
Homo sapiens [6] = assay: Tmax in patient (6 patients) with renal insufficiency assessed as hydroxy flutamide at 250 mg, po administered as single dose 4 hrs prior to hemodialysis treatment measured at starting time of dialysis and post dialysis treatment by gas chromatography; format: ADME, organism-based; conditions: in vivo
Method in brief: (§2)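 Group V haemodialysis males (CLcr <5 ml min−1 1.73 m−2). Single oral 250 mg flutamide (two 125 mg capsules) right after HD; after 14-day washout, same dose 4 h before HD lasting 2–4 h. Venous samples to 48 h, arterial/venous during HD, dialysate in hourly blocks. GC with 63Ni electron-capture detection. CL(HD) = dialysate Ae(HD)/arterial AUC(HD); renal CL = Ae(0,48)/AUC(0,48 h).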

Homo sapiens [7] = assay: AUC (0 to 96 hrs) in patient (6 patients) with renal insufficiency at 250 mg, po assessed as hydroxy flutamide administered as single dose by gas chromatography; format: ADME, organism-based; set-up: dose 250 mg, time < 96 hr, route oral; conditions: in vivo
Homo sapiens [8] = assay: Cmax in patient (6 patients) with renal insufficiency assessed as hydroxy flutamide at 250 mg, po administered as single dose 4 hrs prior to hemodialysis treatment measured at starting time of dialysis and post dialysis treatment by gas chromatography; format: ADME, organism-based; set-up: dose 250 mg, route oral; conditions: in vivo
[9] = AUClast in patient (3 patients) with renal insufficiency at 250 mg, po administered as single dose by gas chromatography; format: ADME, organism-based; set-up: dose 250 mg, time 0 - last, route oral; conditions: human, in vivo
[10] = Renal clearance in patient (7 patients) with renal insufficiency at 250 mg, po administered as single dose by gas chromatography; format: ADME, organism-based, Kidney; conditions: human, in vivo; method in brief: as §1
Homo sapiens [11] = assay: AUC in patient with renal insufficiency at 250 mg, po administered first dose followed by 14 days wash out period and administered second dose 4 hrs prior to hemodialysis measured during hemodialysis treatment by gas chromatography; format: ADME, organism-based; conditions: in vivo; method in brief: as §2
Homo sapiens [12] = assay: Renal clearance in patient (7 patients) with renal insufficiency assessed as hydroxy flutamide at 250 mg, po administered as single dose by gas chromatography; format: ADME, organism-based, Kidney; conditions: in vivo; method in brief: as §1
[13] = Drug excretion in urine of patient (7 patients) with renal insufficiency assessed as hydroxy flutamide at 250 mg, po administered as single dose by gas chromatography; format: ADME, organism-based; conditions: human, in vivo; method in brief: as §1
[14] = Cmax in patient (6 patients) with renal insufficiency at 250 mg, po administered as single dose by gas chromatography; format: ADME, organism-based; set-up: dose 250 mg, route oral; conditions: human, in vivo
[15] = Drug excretion in urine of patient (4 patients) with renal insufficiency at 250 mg, po administered as single dose by gas chromatography; format: ADME, organism-based; conditions: human, in vivo; method in brief: as §1
Homo sapiens [16] = assay: AUC (0 to 24 hrs) in patient (4 patients) with renal insufficiency assessed as hydroxy flutamide at 250 mg, po administered as single dose by gas chromatography; format: ADME, organism-based; set-up: dose 250 mg, time < 24 hr, route oral; conditions: in vivo
Homo sapiens [17] = assay: AUC (0 to infinity) in patient (6 patients) with renal insufficiency at 250 mg, po assessed as hydroxy flutamide administered as single dose by gas chromatography; format: ADME, organism-based; set-up: dose 250 mg, route oral, time infinity; conditions: in vivo
Homo sapiens [18] = assay: AUC (0 to infinity) in patient (7 patients) with renal insufficiency at 250 mg, po assessed as hydroxy flutamide administered as single dose by gas chromatography; format: ADME, organism-based; set-up: dose 250 mg, route oral, time infinity; conditions: in vivo
[19] = Drug excretion in urine of patient (3 patients) with renal insufficiency assessed as hydroxy flutamide at 250 mg, po administered as single dose by gas chromatography; format: ADME, organism-based; conditions: human, in vivo; method in brief: as §1
Homo sapiens [20] = assay: Cmax in patient (7 patients) with renal insufficiency assessed as hydroxy flutamide at 250 mg, po administered as single dose by gas chromatography; format: ADME, organism-based; set-up: dose 250 mg, route oral; conditions: in vivo
Homo sapiens [21] = assay: Terminal half life in patient (4 patients) with renal insufficiency assessed as hydroxy flutamide at 250 mg, po administered as single dose by gas chromatography; format: ADME, organism-based; conditions: in vivo; method in brief: as §1
Homo sapiens [22] = assay: AUC (0 to 24 hrs) in patient (6 patients) with renal insufficiency assessed as hydroxy flutamide at 250 mg, po administered as single dose by gas chromatography; format: ADME, organism-based; set-up: time < 24 hr, dose 250 mg, route oral; conditions: in vivo
Homo sapiens [23] = assay: Toxicity in patient with renal insufficiency assessed as level of lactic dehydrogenase at 250 mg, po administered as single dose (reference value: 85 to 220 IU/l); format: organism-based; conditions: in vivo
Method in brief: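 Male subjects were grouped by creatinine clearance: normal renal function, graded impairment, or chronic haemodialysis. Each received a single oral dose as two 125 mg capsules while fasted. Serum lactic dehydrogenase was measured pre-dose and at follow-up and read against the 85–220 IU l−1 normal range.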

Homo sapiens [24] = assay: Final time point in terminal phase in patient (3 patients) with renal insufficiency at 250 mg, po administered as single dose by gas chromatography; format: ADME, organism-based; conditions: in vivo; method in brief: as §1
Homo sapiens [25] = assay: Terminal half life in patient (6 patients) with renal insufficiency assessed as hydroxy flutamide at 250 mg, po administered as single dose by gas chromatography; format: ADME, organism-based; conditions: in vivo; method in brief: as §1
Homo sapiens [26] = assay: Terminal half life in patient (3 patients) with renal insufficiency assessed as hydroxy flutamide at 250 mg, po administered as single dose by gas chromatography; format: ADME, organism-based; conditions: in vivo; method in brief: as §1
[27] = Drug excretion in urine of patient (4 patients) with renal insufficiency assessed as hydroxy flutamide at 250 mg, po administered as single dose by gas chromatography; format: ADME, organism-based; conditions: human, in vivo; method in brief: as §1
Homo sapiens [28] = assay: Final time point in terminal phase in patient (4 patients) with renal insufficiency assessed as hydroxy flutamide at 250 mg, po administered as single dose by gas chromatography; format: ADME, organism-based; conditions: in vivo; method in brief: as §1
[29] = Renal clearance in patient (4 patients) with renal insufficiency at 250 mg, po administered as single dose by gas chromatography; format: ADME, organism-based, Kidney; conditions: human, in vivo; method in brief: as §1
Homo sapiens [30] = assay: Final time point in terminal phase in patient (7 patients) with renal insufficiency at 250 mg, po administered as single dose by gas chromatography; format: ADME, organism-based; conditions: in vivo; method in brief: as §1
Homo sapiens [31] = assay: Final time point in terminal phase in patient (7 patients) with renal insufficiency assessed as hydroxy flutamide at 250 mg, po administered as single dose by gas chromatography; format: ADME, organism-based; conditions: in vivo; method in brief: as §1
[32] = AUClast in patient (6 patients) with renal insufficiency at 250 mg, po administered as single dose by gas chromatography; format: ADME, organism-based; set-up: dose 250 mg, time 0 - last, route oral; conditions: human, in vivo
Homo sapiens [33] = assay: AUC (0 to 96 hrs) in patient (7 patients) with renal insufficiency at 250 mg, po assessed as hydroxy flutamide administered as single dose by gas chromatography; format: ADME, organism-based; set-up: time < 96 hr, dose 250 mg, route oral; conditions: in vivo
[34] = AUC (0 to 24 hrs) in patient (7 patients) with renal insufficiency at 250 mg, po administered as single dose by gas chromatography; format: ADME, organism-based; set-up: dose 250 mg, time < 24 hr, route oral; conditions: human, in vivo

## CC(C)C(=O)Nc1ccc([N+](=O)[O-])c(C(F)(F)F)c1 [FLUTAMIDE]
[1]
  AUC(0-t): 32.5 ng·h/mL
Homo sapiens [2]
  Cmax: 874 ng/mL
[3]
  Drug excretion: 39 µg
[4]
  Tmax: 2 h
[5]
  AUC(0-t) at 24 h: 107 ng·h/mL
Homo sapiens [6]
  Tmax: 1 h
Homo sapiens [7]
  AUC: 5527 ng·h/mL
Homo sapiens [8]
  Cmax: 869 ng/mL
[9]
  AUC(0-t): 74 ng·h/mL
[10]
  CL renal: 22.8 mL/min
Homo sapiens [11]
  AUC: 907.6 ng·h/mL
Homo sapiens [12]
  CL: 0.3 mL/min
[13]
  Drug excretion: 88.3 µg
[14]
  Cmax: 53.4 ng/mL
[15]
  Drug excretion: 30 µg
Homo sapiens [16]
  AUC: 5821 ng·h/mL
Homo sapiens [17]
  AUC: 5527 ng·h/mL
Homo sapiens [18]
  AUC: 4993 ng·h/mL
[19]
  Drug excretion: 132 µg
Homo sapiens [20]
  Cmax: 967 ng/mL
Homo sapiens [21]
  beta t1/2: 9 h
Homo sapiens [22]
  AUC: 5132 ng·h/mL
Homo sapiens [23]
  Activity: 144 IU/L
Homo sapiens [24]
  Time: 6 h
Homo sapiens [25]
  beta t1/2: 7.3 h
Homo sapiens [26]
  beta t1/2: 8 h
[27]
  Drug excretion: 92 µg
Homo sapiens [28]
  Time: 56 h
[29]
  CL renal: 4 mL/min
Homo sapiens [30]
  Time: 3.6 h
Homo sapiens [31]
  Time: 38.6 h
[32]
  AUC(0-t): 75.8 ng·h/mL
Homo sapiens [33]
  AUC: 4993 ng·h/mL
[34]
  AUC(0-t) at 24 h: 59.8 ng·h/mL

— ChEMBL document CHEMBL3784969, “Pharmacokinetics of flutamide in patients with renal insufficiency” (Br J Clin Pharmacol, 1999)
